High-throughput results (PubChem BioAssay)
GalR3 antagonist – GalR3 antagonists in HEK293 cells, primary screen, cell-based, fluorescence readout | Galanin receptor type 3 (Homo sapiens), O60755 | HEK293 GalR3-CNG cAMP membrane potential fluorescence; galR3 body fused to GalR1 C-terminus | inhibition, % at 3 µM | actives 0.44% (n = 360,000);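 active = inhibition above the screen-wide average plus 3 SD, cut at about 13% in these data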;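 also: forskolin and galanin both at EC90 stimulate the cells; cAMP rise reported by CNG channel membrane potential dye signal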
NR2E3 ag-1 – NR2E3 agonists in two-hybrid cells, primary screen, cell-based, luminescence, CHO-S, Gal4-NCOR/VP16-NR2E3. Photoreceptor-specific nuclear receptor (Homo sapiens), Q9Y5X4. luciferase. inhibition of corepressor binding, % at 3.98 µM. actives 0.35% (n = 360,000);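 active = inhibition above the mean of all tested compounds plus 3 SD, cut at about 70% in these data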;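 also: higher means lower luciferase signal from less NR2E3 corepressor binding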
Target sequence (Q9Y5X4 whole entry, looked up, the tested form may be a part): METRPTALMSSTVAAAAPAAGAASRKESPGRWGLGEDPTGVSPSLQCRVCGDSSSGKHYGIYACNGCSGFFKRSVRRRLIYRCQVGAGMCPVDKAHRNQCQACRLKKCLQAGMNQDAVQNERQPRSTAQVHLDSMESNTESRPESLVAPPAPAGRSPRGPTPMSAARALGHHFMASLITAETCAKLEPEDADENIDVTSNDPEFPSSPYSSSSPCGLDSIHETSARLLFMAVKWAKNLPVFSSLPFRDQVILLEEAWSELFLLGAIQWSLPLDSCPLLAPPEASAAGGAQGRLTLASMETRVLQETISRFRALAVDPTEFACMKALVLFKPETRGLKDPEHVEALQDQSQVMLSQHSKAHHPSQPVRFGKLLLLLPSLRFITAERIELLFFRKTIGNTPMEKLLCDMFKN
NR2E3 ag-2 – inhibitors of NR2E3-RetCOR corepressor binding, primary screen, NR2E3 agonist project, biochemical, TR-FRET, GST-NR2E3, biotin-RetCOR. 1536-well. inhibition of corepressor binding, % at 4.78 µM. actives 0.12% (n = 320,000). AID 2300, 2010;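 active = percent inhibition above the cutoff of mean plus 3 SD of all tested compounds, set per screening campaign, cut at about 20% in these data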
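Material: NR2E3–RetCOR corepressor complex / Incubation: Compound–protein incubation for 5 h at 4 °C / Dosing: compound at 4.8 µM, single dose / Detection: time-resolved FRET / Benchmarks: high control biotin, low control 0.6% DMSO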
NR1D1 modulator – modulators of Rev-erb alpha DNA binding, primary screen, biochemical, FITC-DNA, fluorescence polarization, uHTS; Nuclear receptor subfamily 1 group D member 1 (Homo sapiens), P20393; Rev-erbα–FITC-DNA binding, 90 min; activity, % at 10 µM; actives 0.79% (n = 370,000); AID 1259318, 2017;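 active = activity above about 14%, limit read from the data; passing the limit was not always enough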
PG9 Ab binder – binders of HIV-1 gp120 antibody PG9, primary screen, biochemical, TR-FRET; TR-FRET gp120-PG9 antibody binding; actives 0.43% (n = 360,000); inhibition, % at 6.7 µM; AID 624416, 2012; HIV-1 gp120 / PG9 antibody interaction; in the data active = inhibition above about 8.5%
NR1D1 mod conf – modulators of Rev-erb alpha DNA binding, confirmation, biochemical, FITC-DNA, fluorescence polarization, single point. shares compounds with NR1D1 modulator. 90 min. activation, % at 25 µM. actives 61% (n = 3,000);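 active = activation at or above a set limit, or at least 3 SD above the negative control mean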
RORg DNA counter – modulation of RORgamma DNA binding, dose response, counter-screen for Rev-erb alpha modulator project, biochemical, fluorescence polarization, FITC-DNA; shares compounds with NR1D1 modulator; purified RORgamma protein-FITC-DNA binding; IC50, µM; actives 8% (n = 910);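 active = Compounds whose fitted half-maximal concentration for disrupting protein-DNA binding is below 10 micromolar; the record names Rev-erb in its text, so the target is in doubt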
Of the large screens only hits and unclear results are named; the others gave an inactive call (follow-up assays come after a bar, where shown). Sampled rows, rich in hits. Any-hit rate of the full collection: about 1.8%.

COc1ccc2cc(/C=N/NC(=O)c3c(Cl)cnn3C)c(Cl)nc2c1	NR1D1 modulator 24 | NR1D1 mod conf inactive
CCOc1ccc(N(CC(=O)Nc2c(C)n(C)n(-c3ccccc3)c2=O)S(=O)(=O)c2cc(OC)ccc2OC)cc1	none (no result: GalR3 antagonist, NR2E3 ag-1, NR2E3 ag-2, PG9 Ab binder)
N#CCCn1c(-c2nonc2NC(=O)c2ccccc2Cl)nc2ccccc21	NR1D1 modulator 77 | NR1D1 mod conf 22
CC(C)c1nc2sc3c(SCC(N)=O)ncnc3c2c2c1CCC2	NR1D1 modulator 869 | NR1D1 mod conf 711 | RORg DNA counter inactive
O=c1c2ccccc2c(C=NCc2ccccn2)c(O)n1-c1ccccc1	NR1D1 modulator 69 | NR1D1 mod conf 20
COC(=O)[C@]12C[C@H](CC(=O)NCCC(C)C)C(=O)N(Cc3cccc4ccccc34)C1=C[C@H](C(C)(C)C)O[C@@H]2C	none (no result: GalR3 antagonist, NR2E3 ag-1, NR2E3 ag-2, PG9 Ab binder)
N#Cc1c(N2CCSCC2)nsc1-c1ccccc1Cl	NR1D1 modulator 22.7 (no result: NR2E3 ag-2) | NR1D1 mod conf 27.7
O=S(=O)(c1ccccc1)n1c(CN2CCOCC2)nc2ccccc21	none (no result: GalR3 antagonist, NR2E3 ag-1, NR2E3 ag-2, PG9 Ab binder)
COc1ccc(-c2cc(C(=O)NN=Cc3cccn3C)[nH]n2)cc1	none (no result: GalR3 antagonist, NR2E3 ag-1, NR2E3 ag-2, PG9 Ab binder)
COc1ccc2oc(C(=O)Nc3ccc(N4CCOCC4)cc3)c(C)c2c1	none
O=C(CN1CCN(Cc2ccccc2)CC1)N/N=C\c1c2ccccc2cc2ccccc12	none (no result: GalR3 antagonist, NR2E3 ag-1, NR2E3 ag-2, PG9 Ab binder)
Cc1cc(OCc2cc(C(=O)N3CCN(CC4CC4)CC3)no2)cc(C)c1Cl	none
O=[N+]([O-])c1cc(-c2nnc(N3CCOCC3)c3ccccc23)ccc1N1CCOCC1	none
O=C(CCCn1c(=S)[nH]c2ccccc2c1=O)N1CCN(c2cccc(Cl)c2)CC1	NR1D1 modulator 26 | NR1D1 mod conf 57
CC1=NN(C(N)=S)C(=O)C1N=Nc1ccc(C)cc1C (stereo unspecified)	none (no result: NR2E3 ag-1)
CCOc1cc(-c2sc(Nc3ccccc3)n[n+]2-c2ccc(F)cc2)ccc1OC	none
CCN(CC)CCCNc1ccc2ncn3c4ccc(O)cc4c(=O)c1c23	NR1D1 modulator 91.5 (no result: NR2E3 ag-2) | NR1D1 mod conf 50.4
CN(C(=O)c1cccc(NC(=O)Cc2ccc(NC(=O)C3CCCN(C(=O)c4ccccc4)C3)cc2)c1)C1CC1 (stereo unspecified)	none (no result: NR2E3 ag-1, NR2E3 ag-2)
COc1ccc(-n2c(SCC(=O)Nc3cc(C)c(NC(=O)c4ccccc4)cc3OC)nnc2-c2ccco2)cc1	none (no result: GalR3 antagonist, NR2E3 ag-1, NR2E3 ag-2, PG9 Ab binder)
Cc1cccc2cc(C#N)c(SCC#N)nc12	NR1D1 modulator 63.2 | NR1D1 mod conf 52.8 | RORg DNA counter inactive
Nc1nc2sc3c(c2cc1C(=O)NCC(=O)O)CCCC3	none
CCCCNC(=O)C1(C(=O)C2CC2)CC(c2ccccc2C(F)(F)F)=NO1 (stereo unspecified)	none (no result: GalR3 antagonist, NR2E3 ag-1, NR2E3 ag-2, PG9 Ab binder)
CCc1cc2cc(C)ccc2nc1SCC(=O)NC1CCCC1	NR1D1 modulator 32 | NR1D1 mod conf 35 | RORg DNA counter inactive
CCCC(=O)N=C1SC2CS(=O)(=O)CC2N1c1ccc(-c2nc3ccc(C)cc3s2)cc1 (stereo unspecified)	NR1D1 modulator 38 | NR1D1 mod conf inactive
CCc1nc(SCC(=O)Nc2cc(C)ccc2OC)c2c(C)c(C)sc2n1	NR1D1 modulator 18 | NR1D1 mod conf inactive
Cn1nnnc1-c1cc(Br)ccc1NC(=O)c1ccccc1	NR1D1 modulator 72 | NR1D1 mod conf 46 | RORg DNA counter inactive
CCCCCNC(=O)C(c1cccc2ccccc12)n1c(=O)c(-c2ccccc2)nc2ccccc21 (stereo unspecified)	none (no result: NR2E3 ag-1, NR2E3 ag-2)
